Measurements from ChEMBL document CHEMBL2169746, “Design, synthesis, and antitumor evaluation of 2,4,6-triaryl pyridines containing chlorophenyl and phenolic moiety” (Eur J Med Chem, 2012).
pIC50: −log10 of the molar value.

What was measured:
[1] = molecular target: DNA topoisomerase 2-alpha (Homo sapiens) (UniProt P11388); experiment: Inhibition of human DNA topoisomerase-2alpha-mediated relaxation of supercoiled pBR322 at 20 uM after 30 mins using ethidium bromide staining by agarose gel electrophoresis
Chain of DNA topoisomerase 2-alpha (Homo sapiens) (P11388 whole entry): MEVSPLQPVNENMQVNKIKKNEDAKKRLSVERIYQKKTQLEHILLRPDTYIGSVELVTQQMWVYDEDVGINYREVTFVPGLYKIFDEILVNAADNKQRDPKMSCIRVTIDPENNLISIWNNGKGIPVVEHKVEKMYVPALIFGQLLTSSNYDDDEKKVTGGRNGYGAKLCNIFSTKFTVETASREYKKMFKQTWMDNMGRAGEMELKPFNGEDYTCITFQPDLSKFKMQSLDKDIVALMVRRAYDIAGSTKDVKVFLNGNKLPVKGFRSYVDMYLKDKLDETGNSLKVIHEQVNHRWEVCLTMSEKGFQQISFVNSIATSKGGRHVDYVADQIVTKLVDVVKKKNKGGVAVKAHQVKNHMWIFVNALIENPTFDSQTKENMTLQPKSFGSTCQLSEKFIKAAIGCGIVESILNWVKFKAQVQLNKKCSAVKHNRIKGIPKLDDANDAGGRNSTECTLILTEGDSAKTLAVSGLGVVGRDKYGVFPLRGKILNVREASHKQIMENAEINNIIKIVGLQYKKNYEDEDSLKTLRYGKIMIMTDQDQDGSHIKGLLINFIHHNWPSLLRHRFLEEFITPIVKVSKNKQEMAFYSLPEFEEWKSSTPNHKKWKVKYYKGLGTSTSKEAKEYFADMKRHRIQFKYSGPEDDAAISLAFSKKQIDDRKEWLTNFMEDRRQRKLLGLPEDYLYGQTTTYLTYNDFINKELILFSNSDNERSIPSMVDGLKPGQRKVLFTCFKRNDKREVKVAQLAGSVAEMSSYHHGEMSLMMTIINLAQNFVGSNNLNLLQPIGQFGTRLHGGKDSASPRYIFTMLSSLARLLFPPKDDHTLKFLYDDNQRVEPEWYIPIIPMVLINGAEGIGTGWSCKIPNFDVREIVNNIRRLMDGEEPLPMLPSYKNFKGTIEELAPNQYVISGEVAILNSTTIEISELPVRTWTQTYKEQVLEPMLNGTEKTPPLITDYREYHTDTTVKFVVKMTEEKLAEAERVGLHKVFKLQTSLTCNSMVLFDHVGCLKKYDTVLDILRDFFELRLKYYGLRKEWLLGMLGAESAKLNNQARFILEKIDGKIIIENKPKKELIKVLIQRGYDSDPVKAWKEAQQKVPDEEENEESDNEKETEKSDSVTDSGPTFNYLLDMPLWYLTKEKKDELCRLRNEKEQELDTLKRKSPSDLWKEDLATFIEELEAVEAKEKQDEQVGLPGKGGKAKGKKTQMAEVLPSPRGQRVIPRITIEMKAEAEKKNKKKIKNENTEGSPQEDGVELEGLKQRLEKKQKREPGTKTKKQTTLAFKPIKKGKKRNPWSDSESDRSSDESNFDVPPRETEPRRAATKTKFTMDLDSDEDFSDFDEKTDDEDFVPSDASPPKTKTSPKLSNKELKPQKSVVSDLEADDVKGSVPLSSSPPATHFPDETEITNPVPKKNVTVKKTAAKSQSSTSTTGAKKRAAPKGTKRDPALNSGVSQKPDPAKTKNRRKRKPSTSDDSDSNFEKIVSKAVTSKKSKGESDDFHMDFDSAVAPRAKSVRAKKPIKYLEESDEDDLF
How it was run: (§1)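 200 ng supercoiled pBR322 with 1 unit human topo IIα, with or without compound. Buffer was 10 mM Tris-HCl pH 7.9, 50 mM NaCl, 5 mM MgCl₂, 1 mM EDTA, 1 mM ATP and bovine serum albumin. Incubated 30 min at 30 °C, stopped with EDTA. Products run on 1% agarose gel, 25 V, 4 h, TAE buffer. Compound stocks 20 mM in DMSO.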

[2] = molecular target: DNA topoisomerase 2-alpha (Homo sapiens) (UniProt P11388); experiment: Inhibition of human DNA topoisomerase-2alpha-mediated relaxation of supercoiled pBR322 at 100 uM after 30 mins using ethidium bromide staining by agarose gel electrophoresis; how it was run: as §1
T47D = experiment: Cytotoxicity against human T47D cells after 2 days by cell counting kit-8 analysis; type: functional, cell-based; settings: 48 h
How it was run: (§2)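 Cells grown per supplier's instructions, seeded at 2-4 × 10⁴ cells/well and incubated overnight in medium with 10% FBS at 37 °C, 5% CO₂. On day 2, after 4 h FBS starvation, medium was replaced with medium containing graded compound concentrations. Absorbance read at 450 nm. IC50 from a four-parameter logistic fit. Three independent experiments in triplicate, mean ± S.D.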

DU-145 = experiment: Cytotoxicity against human DU145 cells after 2 days by cell counting kit-8 analysis; type: functional, cell-based; settings: DU-145, 48 h; how it was run: as §2
[3] = molecular target: T1, DNA topoisomerase 1 (Homo sapiens) (UniProt P11387); experiment: Inhibition of recombinant human DNA topoisomerase-1-mediated relaxation of supercoiled pBR322 at 20 uM after 30 mins using ethidium bromide staining by agarose gel electrophoresis
T1 sequence (whole entry): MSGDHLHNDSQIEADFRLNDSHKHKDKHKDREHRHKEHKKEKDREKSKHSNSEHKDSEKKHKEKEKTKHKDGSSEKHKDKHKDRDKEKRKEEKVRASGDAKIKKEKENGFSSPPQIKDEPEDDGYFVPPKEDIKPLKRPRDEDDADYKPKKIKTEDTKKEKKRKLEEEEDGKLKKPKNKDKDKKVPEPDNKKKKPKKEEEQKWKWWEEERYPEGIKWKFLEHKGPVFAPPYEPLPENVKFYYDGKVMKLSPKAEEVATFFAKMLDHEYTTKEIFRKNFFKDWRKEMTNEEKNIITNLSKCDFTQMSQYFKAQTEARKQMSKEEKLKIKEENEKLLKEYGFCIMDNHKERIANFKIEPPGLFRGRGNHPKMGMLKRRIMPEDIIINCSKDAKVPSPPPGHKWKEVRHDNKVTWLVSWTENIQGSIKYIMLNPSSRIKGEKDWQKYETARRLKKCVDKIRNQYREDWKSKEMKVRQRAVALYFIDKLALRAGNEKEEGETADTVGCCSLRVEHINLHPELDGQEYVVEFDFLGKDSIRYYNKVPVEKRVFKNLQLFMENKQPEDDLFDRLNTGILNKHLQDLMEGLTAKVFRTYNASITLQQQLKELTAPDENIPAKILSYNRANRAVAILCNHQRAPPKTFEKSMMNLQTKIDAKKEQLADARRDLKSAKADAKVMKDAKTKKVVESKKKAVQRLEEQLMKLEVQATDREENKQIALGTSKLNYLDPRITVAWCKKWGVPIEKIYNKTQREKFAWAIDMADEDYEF
How it was run: (§3)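 Compounds from 20 mM DMSO stocks. 100 ng pBR322 plasmid DNA with 1 unit recombinant human topo I, with or without compound, 37 °C for 30 min. Relaxation buffer was 10 mM Tris-HCl pH 7.9, 150 mM NaCl, 0.1% BSA, 1 mM spermidine. Relaxation of supercoiled DNA assessed by gel imaging.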

[4] = molecular target: T1, DNA topoisomerase 1 (Homo sapiens); experiment: Inhibition of recombinant human DNA topoisomerase-1-mediated relaxation of supercoiled pBR322 at 100 uM after 30 mins using ethidium bromide staining by agarose gel electrophoresis; how it was run: as §3
HCT-15 = experiment: Cytotoxicity against human HCT15 cells after 2 days by cell counting kit-8 analysis; type: functional, cell-based; settings: HCT-15, 48 h; how it was run: as §2
HEK293 = experiment: Cytotoxicity against human HEK293 cells after 2 days by cell counting kit-8 analysis; type: cell-based; settings: HEK293, 48 h; how it was run: as §2

SMILES	inhibition [1] [%]	inhibition [2] [%]	inhibition [3] [%]	inhibition [4] [%]	pIC50 (T47D)	pIC50 (DU-145)	pIC50 (HCT-15)	pIC50 (HEK293)
Oc1ccc(-c2cc(-c3ccc(Cl)cc3)nc(-c3cccs3)c2)cc1	22	77.2	0	38.8	5.19	5.12	5.19	5.34
Oc1ccc(-c2cc(-c3ccccc3)nc(-c3ccc(Cl)cc3)c2)cc1	44.6	80.9	55.2	68	5.37	5.14	5.16	5.32
Oc1cccc(-c2cc(-c3ccc(Cl)cc3)nc(-c3ccccn3)c2)c1	13.1	59.4	0	30	4.86	5.09	4.87	4.85
Oc1ccc(-c2cc(-c3cccc(Cl)c3)nc(-c3cccs3)c2)cc1	0	72.4	0	52.4	5.27	5.24	5.30	5.57
Oc1ccc(-c2cc(-c3ccc(Cl)cc3)nc(-c3ccsc3)c2)cc1	67.1	83.6	30.7	47.7	5.26	5.16	5.20	5.31
Oc1ccc(-c2cc(-c3ccc(Cl)cc3)nc(-c3ccccn3)c2)cc1	13.1	66.7		12.7	4.59	4.65	4.67	4.57

Continued, in another order:

inhibition [1] [%]	inhibition [2] [%]	inhibition [3] [%]	inhibition [4] [%]	SMILES	pIC50 (T47D)	pIC50 (DU-145)	pIC50 (HCT-15)	pIC50 (HEK293)
0	67.5	0	59.4	Oc1ccc(-c2cc(-c3cccc(Cl)c3)nc(-c3ccccn3)c2)cc1	4.55	4.45	4.55	4.59
0	46.9	0	55.2	Oc1ccc(-c2cc(-c3cccnc3)nc(-c3cccc(Cl)c3)c2)cc1	4.59	4.64	4.67	4.59
0	83.7		26	Oc1ccc(-c2cc(-c3ccsc3)nc(-c3cccc(Cl)c3)c2)cc1	5.13	5.21	5.24	5.57
